Compound activity deposited in PubChem BioAssay by several laboratories.
UBC13 polyUb – human UBC13 polyubiquitination inhibition | P61088 | UBC13 polyubiquitin chain formation, TR-FRET | inhibition, % at 20 µM | 330,000 compounds, 0.47% hits; in the data active = inhibition above about 45%, passing the limit was not always enough
Target sequence (P61088 whole entry, looked up): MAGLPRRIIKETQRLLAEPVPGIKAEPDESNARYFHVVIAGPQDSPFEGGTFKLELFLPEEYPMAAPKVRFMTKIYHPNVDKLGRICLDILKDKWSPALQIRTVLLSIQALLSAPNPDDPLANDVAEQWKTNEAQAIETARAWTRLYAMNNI
ZTA DNA inh – blocks Epstein-Barr virus ZTA, an EBNA-1 counter-screen; 320,000 compounds, 0.15% hits; AID 2234; P03206; ZTA-DNA binding, fluorescence polarization; inhibition, % at 11 µM; in the data active = inhibition above about 33%
Target sequence (P03206 whole entry, looked up): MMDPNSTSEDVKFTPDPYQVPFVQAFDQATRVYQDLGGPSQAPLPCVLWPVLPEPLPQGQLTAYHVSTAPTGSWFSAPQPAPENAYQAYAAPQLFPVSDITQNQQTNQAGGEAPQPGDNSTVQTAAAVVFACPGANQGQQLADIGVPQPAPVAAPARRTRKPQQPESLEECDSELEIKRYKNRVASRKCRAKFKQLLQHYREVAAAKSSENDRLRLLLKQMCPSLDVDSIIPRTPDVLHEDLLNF
PfM18AAP inh-1 – blocks P. falciparum M18 aspartyl aminopeptidase. recombinant PfM18AAP, H-Glu-NHMec fluorogenic cleavage. inhibition, % at 7.35 µM. 290,000 compounds, 1.2% hits;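 active = inhibition above the campaign mean inhibition over all tested compounds plus 3 SD, cut at about 28% in these data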;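 also: 0% = plate median of test compound wells and 100% = 2 mM ZnCl2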
EBNA-1 inh – blocks EBNA-1 binding to DNA; AID 1950; inhibition, % at 14.8 µM; EBNA-1 DNA binding, fluorescence polarization; 300,000 compounds, 0.34% hits; in the data active = inhibition above about 28%
PfG6PD inh – PfG6PD (Plasmodium falciparum) enzyme inhibition; PfGluPho enzyme, NADPH resazurin-diaphorase fluorescence; inhibition, % at 20 µM; 350,000 compounds, 0.78% hits;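 active = inhibition reaching at least a set limit at 20 µM in the primary screen, cut at about 59% in these data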;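 also: 0% = DMSO wells with substrate and 100% = DMSO wells lacking glucose-6-phosphate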
Apaf-1 inh – human Apaf-1 inhibition. reconstituted apoptosome caspase-3 activity, DEVD-Rh110 fluorescence. O14727. 330,000 compounds, 0.71% hits. AID 489030. inhibition, % at 20 µM; active = inhibition of at least 40% at 20 µM;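 also: plate controls were DMSO wells for no effect and DEVD-CHO caspase inhibitor wells for full effect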
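Material: reconstituted apoptosome with Apaf-1, cytochrome c, caspase-9, procaspase-3, dATP / Buffer or medium: pH 7.5 Hepes buffer with CHAPS, BSA, DTT / Also added: cytochrome c with DEVD-Rh110 / Schedule: compound with Apaf-1, dATP, procaspase-3 30 min, then 50 min reaction, room temperature / Technique: rhodamine 110 fluorescence at Ex 480/Em 540 nm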
PfM18AAP inh-2 – confirmation of Plasmodium falciparum M18 aspartyl aminopeptidase inhibitors; shares compounds with PfM18AAP inh-1; inhibition, % at 7.35 µM; recombinant PfM18AAP, H-Glu-NHMec fluorogenic cleavage; 2,400 compounds, 28% hits;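 active = mean inhibition over replicate wells above the hit cutoff set for the earlier primary screen, cut at about 29% in these data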;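 also: 0% = median of test compound wells and 100% = 2 mM ZnCl2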
CTSL1 confirm – counter-screen for PFM18AAP inhibitors: confirmation of human cathepsin L inhibitors | shares compounds with PfM18AAP inh-1 | purified cathepsin L1, Z-Leu-Arg-MCA fluorescence | inhibition, % at 5.96 µM | 2,400 tested, under 10 active | AID 2178;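 active = average inhibition across replicates above the hit cutoff set in the earlier primary screen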;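 also: 0% = median of test compound wells and 100% = Z-Phe-Ala-diazomethylketone 1 µM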
Numbers without * were called inactive; ? = inconclusive; . = no result given. Sampled rows, rich in hits. Any-hit rate of the full collection: about 2.9%.

SMILES	UBC13 polyUb	ZTA DNA inh	PfM18AAP inh-1	EBNA-1 inh	PfG6PD inh	Apaf-1 inh	PfM18AAP inh-2	CTSL1 confirm
COc1cc(/C=N/Nc2nc(C)nc3c2cnn3-c2ccccc2)ccc1O	.	.	33*	.	5	.	-26	0
COc1ccccc1CNc1ccc(CNc2ncn[nH]2)cc1	6	-14	33*	2	-17	-3	-17	1
COc1ccc2c(-c3ccc(OCCN4CCOCC4)cc3)c(-c3ccccc3OC)sc2c1	.	.	.	.	19	29	.	.
COc1ccc(C(=O)Nn2cnnc2)cc1OC	-1	0	43*	4	-11	-5	26	-1
Cc1cc(C)cc(NC(=O)NNC(=O)c2cc3occc3[nH]2)c1	-7	-10	56*	-6	5	8	22	-4
Cc1nnc(N/N=C/c2ccccc2C(F)(F)F)n1N	-7	4	39*	3	29	-12	-34	2
CCOC(=O)C1(Cc2cccc(OC)c2)CCN(Cc2ccccc2)CC1	3	-8	1	-1	22	3	.	.
Cc1cc(O)c(N)c(C)c1Cl	5	-14	50*	-2	41	1	68*	-1
CN(C)c1cccc(C(=O)n2cc(C(=O)c3cc(F)ccc3O)cn2)c1	-2	-14	53*	-7	-15	9	-5	4
COc1cccc(NC(=O)c2sc3nc(N4CCOCC4)c4c(c3c2N)CCCC4)c1	?	-6	50*	2	58	16	2	-18
O=C(c1cccc(Cl)c1)N(Cc1ccco1)C1CCS(=O)(=O)C1 (stereo unspecified)	-11	5	-4	-3	-11	6	.	.
CCN(CC)c1ccc(NS(=O)(=O)c2ccc(-c3ccc(=O)[nH]n3)o2)c(C)c1	0	1	45*	3	37	7	12	-1
COc1ccccc1NC(=O)NNC(=O)c1ccc2ccccc2c1O	8	.	33*	.	-5	2	4	0
Cc1cccc(C(=O)NNC(=O)c2ccco2)c1O	2	-2	32*	6	-12	-6	10	-1
COc1cc([N+](=O)[O-])ccc1-c1ccc(/C=N/NC(N)=O)o1	-26	-18	44*	6	7	14	-37	1
CCCCNC(=S)NNC(=O)C1=NN(c2cc(C)ccc2C)C(=O)CC1	-4	-2	12	4	-30	1	.	.
Cc1cc(C)nc(SCCC(=O)N(C)C)n1	-3	6	39*	2	42	-1	-4	-1
NC(=O)c1cc(Cc2ccccc2)sc1NC(=O)c1ccco1	7	-19	35*	-5	47	6	-21	6
COC(=O)c1nc(NNC(=O)c2ccccc2)sc1-c1ccccc1	2	-1	46*	5	29	14	10	-2
Nc1cc(=O)[nH]n1C1CCCC1	-6	5	7	-3	-9	-1	.	.
Fc1cccc2sc(Nc3nc4c(F)cccc4s3)nc12	-6	3	-4	17	-4	7	.	.
Oc1ccc(/C=N/Nc2ccc(Cl)nn2)cc1O	-10	-8	47*	-17	-5	1	18	4
COc1ccc(-c2cc(C(=O)OCC(=O)N(C)C3CCS(=O)(=O)C3)c3ccccc3n2)cc1OC (stereo unspecified)	-11	-4	-1	-19	1	4	.	.
Cc1ccc(C2CC(=O)N3CN(c4ccc(Br)cc4)CSC3=C2C#N)o1 (stereo unspecified)	-11	-1	37*	1	54	27	-4	2
OCC(O)/C=N/Nc1nc2ccccc2s1 (stereo unspecified)	9	-1	33*	-6	6	-3	3	-2
CC(C)c1ccccc1NC(=O)CN1C(=O)c2ccccc2C1=O	1	4	-7	-2	17	-13	.	.
COc1cccc(C=Nc2ccc(N3CCOCC3)cc2)c1O	-4	2	-16	11	16	5	.	.
CC(C)c1ccc(NC(=O)Cn2nnc(C(=O)NCc3ccco3)c2N)cc1	-6	6	-11	-5	2	8	.	.
